3 molecules from ChEMBL document CHEMBL1125881, “Synthesis and hypocholesterolemic activity of 6,7-dihydro-4H-pyrazolo[1,5-a]pyrrolo[3,4-d]pyrimidine-5,8-diones, novel inhibitors of acylCoA:cholesterol O-acyltransferase” (J Med Chem, 1991) can be followed below.

The test system of assay [1] is Rattus norvegicus. As to the kind of experiment: The compound was tested for % absorption of cholesterol in Cholesterol-Fed rats dosed at 20 mg/kg of body weight per day. The format is functional, organism-based. Details: dose 20 mg/kg. The method, boiled down:
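Zilversmit dual-isotope plasma ratio method in rats fed cholesterol diet ± compound in feed at 20 mg/kg/day. After one week, [3H]cholesterol given iv and [14C]cholesterol by oral gavage. Blood sampled on days 4, 7 and 9 after label; % oral cholesterol absorbed averaged over the 3 days per rat; one-way design.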

For assay [2], the species on record is Rattus norvegicus. The assay can be described thus: Serum lipoprotein cholesterol fed rats dieted for both weeks, after one week. It counts as functional, organism-based. Summed up: (§1)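 Rats fed 1% cholesterol diet for one week, then for a second week the same diet with inhibitor in feed at 20 mg/kg/day, or the synthetic diet without cholesterol. 5 rats per group. Serum HDL, VLDL/LDL (PEG-8000 precipitation, glycine pH 9) and total cholesterol measured at day 7 and […].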

In assay [3] the target is T1, Sterol O-acyltransferase 1 (Rattus norvegicus) (UniProt O70536).
T1 sequence (whole entry): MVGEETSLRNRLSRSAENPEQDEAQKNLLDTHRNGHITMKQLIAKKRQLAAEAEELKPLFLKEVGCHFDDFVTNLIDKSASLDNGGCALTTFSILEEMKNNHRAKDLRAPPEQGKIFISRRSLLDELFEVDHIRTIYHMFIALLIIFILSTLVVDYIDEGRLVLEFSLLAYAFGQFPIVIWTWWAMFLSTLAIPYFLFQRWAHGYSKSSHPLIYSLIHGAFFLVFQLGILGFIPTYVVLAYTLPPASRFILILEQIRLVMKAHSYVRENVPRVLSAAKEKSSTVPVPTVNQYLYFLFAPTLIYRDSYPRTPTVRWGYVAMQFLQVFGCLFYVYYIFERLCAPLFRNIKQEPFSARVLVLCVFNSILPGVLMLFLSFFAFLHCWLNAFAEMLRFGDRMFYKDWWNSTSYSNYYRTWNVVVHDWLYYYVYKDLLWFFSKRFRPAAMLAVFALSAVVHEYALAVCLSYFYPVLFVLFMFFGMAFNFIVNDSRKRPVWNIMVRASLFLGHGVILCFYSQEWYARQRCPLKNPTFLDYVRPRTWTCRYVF
As to the kind of experiment: The compound was tested for Serum Lipoprotein cholesterol- (total) (mg/dL) concentrations in Cholesterol-fed rats Treated with ACAT inhibitor. The format is functional. Summed up:
as §1

For assay [4], the species on record is Rattus norvegicus. As to the kind of experiment: (§2) The compound was tested for % control of serum cholesterol in cholesterol. The format is functional. The method, boiled down: (§3)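 Male Sprague-Dawley rats (100–110 g), groups of 10, fed synthetic diet with 1% cholesterol; compound mixed into diet to give the stated daily dose (mg/kg) for 7 days. Serum from jugular bleed under anesthesia; VLDL+LDL separated from HDL by PEG-8000 precipitation in glycine buffer pH 9; values expressed as % of cholesterol-fed control; one-way design, LSD comparison.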

Assay [5] concerns the target T1, Sterol O-acyltransferase 1 (Rattus norvegicus). As to the kind of experiment: (§4) Serum lipoprotein cholesterol diet containing ACAT inhibitor, after one week. It counts as functional. Summed up:
as §1

The species entered for assay [6] is Rattus norvegicus. As to the kind of experiment: (§5) Serum lipoprotein cholesterol fed rats dieted or both weeks, after two weeks. It counts as functional, organism-based. Summed up:
as §1

Assay [7] is filed under the species Rattus norvegicus. The assay can be described thus: (§6) Serum lipoprotein cholesterol fed rats dieted or both weeks, after one week. The format is functional, organism-based. Summed up: as §1
Assay [8] has as its target T1, Sterol O-acyltransferase 1 (Rattus norvegicus). The assay is described as §4. It counts as functional. The method, boiled down:
as §1
This is another data set of the same source.

Assay [9] has the same target. The assay can be described thus: (§7) Serum lipoprotein cholesterol in Cholesterol-fed rats Treated with ACAT inhibitor, after one week. It counts as functional. Summed up:
as §1

For assay [10], the species on record is Rattus norvegicus. The description is as §2. The format is functional. The method, boiled down:
as §3
This is another data set of the same source.

In assay [11] the target is T1, Sterol O-acyltransferase 1 (Rattus norvegicus). The assay is described as §7. It counts as functional. Summed up: as §1
The source holds these as a separate data set.

For assay [12] the target is unchanged. As to the kind of experiment: (§8) Serum lipoprotein cholesterol in Cholesterol-fed rats Treated with ACAT inhibitor, after two weeks. It counts as functional. Summed up:
as §1

Assay [13] shares this target. The assay can be described thus: Inhibition of Fu5AH Acyl coenzyme A:cholesterol acyltransferase at the concentration of 10 ug/mL.
The species named for assay [14] is Rattus norvegicus. The assay is described as §2. It counts as functional. The method, boiled down: as §3
The source holds these as a separate data set.

Assay [15] deals with T1, Sterol O-acyltransferase 1 (Rattus norvegicus). The assay can be described thus: (§9) Serum lipoprotein cholesterol diet containing ACAT inhibitor, after two weeks. The format is functional. The method, boiled down: as §1
The species entered for assay [16] is Rattus norvegicus. The assay can be described thus: (§10) Percent control of serum cholesterol in cholesterol. It counts as functional. On the set-up: concentration or dose not given beside the values. Summed up: as §3
The species named for assay [17] is Rattus norvegicus. The assay is described as §2. It counts as functional. The method, boiled down: as §3
The source holds these as a separate data set.

Assay [18] concerns the target T1, Sterol O-acyltransferase 1 (Rattus norvegicus). The assay can be described thus: The compound was tested for Serum Lipoprotein cholesterol- (HDL) (mg/dL) concentrations in Cholesterol-fed rats Treated with ACAT inhibitor. It counts as functional. Summed up:
as §1

The species named for assay [19] is Rattus norvegicus. The description is as §10. The format is functional. Details: concentration or dose not given beside the values. Summed up:
as §3
The source holds these as a separate data set.

For assay [20], the target named is T2, Sterol O-acyltransferase 1 (Rattus norvegicus, UniProt O70536).
T2 sequence (O70536 whole entry): T1 sequence (whole entry)
As to the kind of experiment: In vitro inhibition of Fu5AH acyl coenzyme A:cholesterol acyltransferase.

For assay [21], the species on record is Rattus norvegicus. The description is as §10. It counts as functional. On the set-up: concentration or dose not given beside the values. The method, boiled down:
as §3
The source holds these as a separate data set.

For assay [22], the target named is T1, Sterol O-acyltransferase 1 (Rattus norvegicus). The assay can be described thus: The compound was tested for Serum Lipoprotein cholesterol- (VLDL+LDL) (mg/dL) concentrations in Cholesterol-fed rats Treated with ACAT inhibitor. The format is functional. The method, boiled down: as §1
For assay [23], the species on record is Rattus norvegicus. The description is as §2. The format is functional. Summed up: as §3
The source holds these as a separate data set.

In assay [24] the target is T1, Sterol O-acyltransferase 1 (Rattus norvegicus). Described as §7. The format is functional. Summed up: as §1
The source holds these as a separate data set.

For assay [25] the target is unchanged. The description is as §9. It counts as functional. Summed up:
as §1
This is another data set of the same source.

Assay [26] has the same target. The description is as §8. The format is functional. The method, boiled down: as §1
The source holds these as a separate data set.

Assay [27] is filed under the species Rattus norvegicus. The description is as §6. The format is functional, organism-based. The method, boiled down:
as §1
This is another data set of the same source.

For assay [28], the species on record is Rattus norvegicus. As to the kind of experiment: Serum lipoprotein cholesterol fed rats dieted for both weeks, after two weeks. The format is functional, organism-based. Summed up:
as §1

Assay [29] has as its target T1, Sterol O-acyltransferase 1 (Rattus norvegicus). The description is as §8. The format is functional. The method, boiled down:
as §1
The source holds these as a separate data set.

The target is the same in assay [30]. The description is as §4. It counts as functional. Summed up: as §1
This is another data set of the same source.

The species named for assay [31] is Rattus norvegicus. Described as §5. It counts as functional, organism-based. Summed up:
as §1
This is another data set of the same source.

The species named for assay [32] is Rattus norvegicus. The assay is described as §2. The format is functional. Summed up: as §3
The source holds these as a separate data set.

The species named for assay [33] is Rattus norvegicus. Described as §2. It counts as functional. Summed up:
as §3
This is another data set of the same source.

The species entered for assay [34] is Rattus norvegicus. Described as §2. The format is functional. Summed up:
as §3
This is another data set of the same source.

For orientation: inhibition means how much of the control response was suppressed. Broadly, the IC50 is the midpoint of a concentration-inhibition curve. `O=C(Cn1c2c(c(=O)n3nc(-c4ccc(Cl)cc4)cc13)CN(C1CCCCC1)C2=O)c1ccccc1` showed an Absorption in the assay on Rattus norvegicus [1] of 27%. For the same molecule, the Serum lipoprotein cholesterol was determined as 146 in the assay filed under Rattus norvegicus [2]; 118 in assay [3]; 65.8 in [5]; 91.9 in the assay listed under Rattus norvegicus [6]; 68.8 in the assay filed under Rattus norvegicus [7]; 119 in assay [8]. In addition, the Serum lipoprotein cholesterol was 52.9 in [9]; 130 in assay [11]; 106 in assay [12]; 108 in [15]; 76.4 in [18]; 41.8 in assay [22]. Besides, the Serum lipoprotein cholesterol in assay [24] stood at 182; in [25] it was 32.6; in assay [26], 50.3; in the assay listed under Rattus norvegicus [27], 77.8; in the assay filed under Rattus norvegicus [28], 144; in assay [29], 56.1. The Serum lipoprotein cholesterol in assay [30] was determined as 184; in the assay listed under Rattus norvegicus [31], 52.2. Moreover, the Control was determined as 32% in the assay filed under Rattus norvegicus [4]; 130% in the assay listed under Rattus norvegicus [10]; 84% in the assay listed under Rattus norvegicus [14]; 40% in the assay filed under Rattus norvegicus [16]; 37% in the assay filed under Rattus norvegicus [17]; 134% in the assay listed under Rattus norvegicus [19]. Besides, the Control in the assay listed under Rattus norvegicus [21] came out at 85%; in the assay filed under Rattus norvegicus [23] it was 81%; in the assay filed under Rattus norvegicus [32] it was 141%. This molecule also gave an inhibition in assay [13] of 85%. The molecule also showed an IC50 in [20] of 2.99 µM.
Turning to `CC1CCCC(N2Cc3c(n(CC(=O)c4ccccc4)c4cc(-c5ccccc5)nn4c3=O)C2=O)C1C` (stereo not drawn), the Control in the assay listed under Rattus norvegicus [4] was determined as 62%; in the assay listed under Rattus norvegicus [10], 105%; in the assay listed under Rattus norvegicus [14], 83%; in the assay listed under Rattus norvegicus [16], 59%; in the assay listed under Rattus norvegicus [17], 70%; in the assay listed under Rattus norvegicus [19], 122%. Besides, the Control stood at 89% in the assay filed under Rattus norvegicus [21], 86% in the assay filed under Rattus norvegicus [23] and 109% in the assay listed under Rattus norvegicus [32]. In addition, the inhibition in assay [13] was determined as 79%. The same molecule showed an IC50 in assay [20] of 6.67 µM.
Consider `C=CCCCCn1c2c(c(=O)n3nc(-c4ccccc4)cc13)CN(C1CCCCC1)C2=O`, for which the Control in the assay filed under Rattus norvegicus [33] was determined as 114%; in the assay filed under Rattus norvegicus [34] it was 95%; in the assay filed under Rattus norvegicus [17], 79%. The molecule also showed an inhibition in assay [13] of 93%. In [20], half-maximal inhibition (IC50) required 10.2 µM.
